The series can be described thus: Toxicity liver stage against HepG2, at 10uM. Also noted: test concentration 10 uM, cell line HepG2-A16-CD81EGFP. In kind it is cell-based. As to conditions: human, HepG2-A16-CD81EGFP cells; read-out: INHIBITION
The method in brief:
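Uninfected HepG2-A16-CD81EGFP cells, 3 × 10^3 per well, 1536-well, plated on prespotted compound at 10 μM final, parasite-free screening media added to match infected plates; puromycin 10 μM positive, DMSO 0.5% negative; run in parallel with 48 h PbLuc assay at 37 °C, 5% CO2; viability by CellTiter-Glo luminescence, normalized to controls.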
With `CN(C)C(CNC(=O)c1nc(N2CCOCC2)ncc1Cl)c1ccco1` (stereo not drawn), the cytotoxicity at 10 µM turned out to be 7.96%. For `CCN(CC)CC[C@H]1CN(C(=O)NC2CCCCC2)CC[C@H]1CC(=O)O`, the cytotoxicity at 10 µM came to 7.77%. With `CC(C)NC(=O)NC[C@H]1OC[C@@H](NCc2ccccc2O)[C@@H]1O` the figure was -1.69%; with `O=C1CC2(CCN(C(=O)c3ccccn3)CC2)Oc2c(Cl)cc(Cl)cc21`, 1.73%; with `O=C(NCCCn1ccnc1)c1cccnc1OCC(F)(F)F`, 6.58%. For the compound `CN(C)C(CNc1c(NCc2ccco2)c(=O)c1=O)c1ccccc1` (stereo not drawn), the cytotoxicity at 10 µM is 5.16%. In the case of `CC(C)NC(=O)N1CCC2(CC1)COc1ccccc1S(=O)(=O)N(C)C2`, the cytotoxicity at 10 µM is 7.02%. Consider `O=C1CCCN1Cc1ncn2c1CN(C(=O)Cc1ccccc1)CCC2`, for which the cytotoxicity at 10 µM amounted to 6.49%. Regarding `Cc1nnn2c1COCC(CNC(=O)c1cnoc1C)C2` (stereo not drawn), the cytotoxicity at 10 µM was -2.69%. In the case of `Cc1cccc(CN2C[C@@H]3CN(C(=O)c4ccnnc4)C[C@@H]3C2=O)c1` it was -6.89%; in that of `O=C(CSC1CCc2ccccc2NC1=O)NCCc1ccc(O)cc1` (stereo not drawn), -4.25%.

`Cc1ccc(-c2noc(C3CCN3C(=O)c3ccc(=O)[nH]n3)n2)s1` (stereo not drawn): the cytotoxicity at 10 µM is 7.53%.

Regarding `Cc1cnn(CCNCc2nccn2CC(F)(F)F)c1`, the cytotoxicity at 10 µM amounted to 6.51%. In the case of `NC(=O)NC(=O)C(c1ccccc1)N1CCN(Cc2ccsc2)CC1` (stereo not drawn) it was 1.94%. Regarding `O=C1CCCN1Cc1ccc(C(=O)N2CCCC2c2cccs2)cc1` (stereo not drawn), the cytotoxicity at 10 µM was determined as 3.78%. In the case of `CC(CNC(=O)N1CCN(Cc2ccon2)CC1)N(C)C1CC1` (stereo not drawn) it was -6.74%; in that of `c1ccc2c(N3CCOC(Cn4cccn4)C3)ncnc2c1` (stereo not drawn), -1.04%; in that of `Cc1cc(F)ccc1-n1cc(O)c(C(=O)NCC2(O)CCC2)n1`, 0.477%. With `O=C(c1ccncc1)N1CCN(C(=O)c2coc3ccccc23)CC1` the figure was 4.27%; with `CC1(C(=O)NCCN2CCCCC2)CCCN1C(=O)c1ccccc1` (stereo not drawn), -6.44%; with `CN(Cc1ccncc1)C(CO)c1cccc(Br)c1` (stereo not drawn), 15.4%. In the case of `COCc1nn(Cc2ccc(Br)s2)c(=O)o1` it was 1.99%. For the compound `CCOCc1ccc(NC(=O)NC2CCCn3nc(CC)nc32)cc1` (stereo not drawn), the cytotoxicity at 10 µM is -7.68%. With `Cc1ccc(-c2cnnc(NCC3(N4CCOCC4)CCCC3)n2)o1` the figure was -6.79%. Take `O=C(Cc1ccc(F)cc1Cl)N[C@@H]1CCNC[C@H]1O`: the cytotoxicity at 10 µM was -0.918%.

Regarding `CC(NC(=O)NCc1cccc(F)c1)(C(=O)O)c1ccco1` (stereo not drawn), the cytotoxicity at 10 µM is -3.33%. Turning to `COc1c(CNCc2ccc3c(c2)OCO3)c(C(C)C)nn1C`, the cytotoxicity at 10 µM came to 0.745%.

For `CC(C)c1nn(C)c(N2CCOCC2)c1CNC(C)c1ccco1` (stereo not drawn), the cytotoxicity at 10 µM was -5.93%. With `Cc1cc(C(=O)N2CCCC2c2noc(C(C)C)n2)c(C)o1` (stereo not drawn) the figure was -3.54%. With `Cc1cc(C)n(CC2CCCCN2C(=O)CCc2ccncc2)n1` (stereo not drawn) the figure was 2.1%; with `Cc1ccc(NC2CCN(C(=O)COc3cccc(F)c3)CC2)nn1`, 3.11%. Take `COCCOc1ccccc1C(=O)NCCN(C)C(C)C`: the cytotoxicity at 10 µM came out at 0.449%. For `O=C(CCc1ccc(Cl)s1)N1CCCC(n2cncn2)C1` (stereo not drawn), the cytotoxicity at 10 µM was -7.7%. Regarding `COCCNC(=O)[C@@H]1C[C@@H]2CCN(c3ncccn3)C[C@H]2O1`, the cytotoxicity at 10 µM is -2.48%. With `O=C(c1ccsc1)N1C[C@H]2CN(Cc3cccnc3)C(=O)[C@H]2C1`, the cytotoxicity at 10 µM was -5.15%. For the compound `COc1ccc(CN2CC[C@H]3[C@H](CO[C@H]3CNC(=O)N(C)C)C2)cc1`, the cytotoxicity at 10 µM was 6.96%. On to `CC(C)n1cnc2c1C(C(=O)N(C)C)N(Cc1ccccc1)CC2` (stereo not drawn), for which the cytotoxicity at 10 µM is -2.56%.

Turning to `CC(=O)N1C[C@H]2CC[C@@H](C1)N(Cc1ccc(Cn3cccn3)cc1)C2`, the cytotoxicity at 10 µM came to 0.0531%.

The record behind these values is ChEMBL document CHEMBL4513216, “Probing the Open Global Health Chemical Diversity Library for Multistage-Active Starting Points for Next-Generation Antimalarials” (ACS Infect Dis, 2020).
